Consider 7 molecules from ChEMBL document CHEMBL3259543 (Bioorg Med Chem Lett, 2014).

Molecules are shown by their SMILES.

Assay [1] has as its target T1, Protease (Human immunodeficiency virus 1, UniProt Q9YQ12). In words: Inhibition of purified HIV-1 protease using [Arg-Glu(EDANS)-Ser-Gin-Asn-Tyr-Ile-Val-Gin-Lys(dabcyl)-Arg) as fluorogenic substrate at 50 ng/ml by fluorescence assay.
For assay [2], the target named is T1, Protease. Nature of the assay: Inhibition of purified HIV-1 protease using [Arg-Glu(EDANS)-Ser-Gin-Asn-Tyr-Ile-Val-Gin-Lys(dabcyl)-Arg) as fluorogenic substrate at 0.4 ng/ml by fluorescence assay.
The target in assay [3] is T1, Protease. In words: Inhibition of purified HIV-1 protease using [Arg-Glu(EDANS)-Ser-Gin-Asn-Tyr-Ile-Val-Gin-Lys(dabcyl)-Arg) as fluorogenic substrate at 2 ng/ml by fluorescence assay.
Assay [4] has as its target T1, Protease. Nature of the assay: Inhibition of purified HIV-1 protease using [Arg-Glu(EDANS)-Ser-Gin-Asn-Tyr-Ile-Val-Gin-Lys(dabcyl)-Arg) as fluorogenic substrate at 0.08 ng/ml by fluorescence assay.
The target in assay [5] is T1, Protease. In words: Inhibition of purified HIV-1 protease using [Arg-Glu(EDANS)-Ser-Gin-Asn-Tyr-Ile-Val-Gin-Lys(dabcyl)-Arg) as fluorogenic substrate at 10 ng/ml by fluorescence assay.
Assay [6] deals with T1, Protease. In words: Inhibition of purified HIV-1 protease using [Arg-Glu(EDANS)-Ser-Gin-Asn-Tyr-Ile-Val-Gin-Lys(dabcyl)-Arg) as fluorogenic substrate by fluorescence assay. The method in brief:
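Wild-type HIV-1 protease, cloned, expressed in Escherichia coli and purified. Inhibitors dissolved in DMSO and diluted. Incubation at 30 °C in 0.1 M sodium acetate, 1 M NaCl, 1 mM DTT, 1 mM EDTA, 3% DMSO, pH 5.0, with the EDANS/dabcyl fluorogenic peptide substrate. Cleavage read by fluorescence in a microplate reader.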

Assay [7] has as its target Protease (Human immunodeficiency virus 1) (UniProt Q9YQ12). Nature of the assay: Inhibition of purified HIV-1 protease using [Arg-Glu(EDANS)-Ser-Gin-Asn-Tyr-Ile-Val-Gin-Lys(dabcyl)-Arg) as fluorogenic substrate at 10 nM by fluorescence assay.

T1 sequence (Q9YQ12 whole entry): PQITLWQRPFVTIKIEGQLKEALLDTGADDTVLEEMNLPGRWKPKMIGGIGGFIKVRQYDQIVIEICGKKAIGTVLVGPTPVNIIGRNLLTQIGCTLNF
Protease (Human immunodeficiency virus 1), sequence (Q9YQ12 as listed by the source): as the sequence (Q9YQ12 whole entry) above

In the case of `COc1ccc(S(=O)(=O)N(CC(C)C)C[C@@H](O)[C@H](Cc2ccccc2)NC(=O)O[C@H]2CO[C@H]3[C@@H]2OC[C@H]3O[N+](=O)[O-])cc1`, the Inhibition (in general, the change of the read-out against control, counted positive when it falls) is 93.1% on Protease [1]; 62.6% on Protease [2]; 93.1% at Protease [3]; 53.7% at Protease [4]; 100% on Protease [5]. Half-maximal inhibition against Protease [6] (IC50) was put at 0.11 nM.
Regarding `CO[C@@H]1CO[C@H]2[C@@H]1OC[C@@H]2OC(=O)N[C@@H](Cc1ccccc1)[C@H](O)CN(CC(C)C)S(=O)(=O)c1ccc(N)cc1`, the Inhibition at Protease [1] was found to be 97%; at Protease [2] it was 59.6%; at Protease [3], 103%; on Protease [4], 40.6%; at Protease [5] it was 100%. Also, half-maximal inhibition at Protease [6] (IC50) required 0.36 nM.
Turning to `COc1ccc(S(=O)(=O)N(CC(C)C)C[C@@H](O)[C@H](Cc2ccccc2)NC(=O)O[C@H]2CO[C@H]3[C@@H]2OC[C@H]3O)cc1`, the Inhibition was 97.2% at Protease [1]; 74.2% on Protease [2]; 99.5% at Protease [3]; 51.4% on Protease [4]; 98% at Protease [5]. For the same molecule, the IC50 (in general, the point on the concentration scale where inhibition reaches its midpoint) on Protease [6] came to 0.1 nM.
As to `CC(C)CN(C[C@@H](O)[C@H](Cc1ccccc1)NC(=O)O[C@H]1CO[C@H]2[C@@H]1OC[C@H]2O)S(=O)(=O)c1ccc(N)cc1`, the Inhibition on Protease [1] is 98.3%; at Protease [2], 57.7%; at Protease [3] it was 80.7%; on Protease [4], 33.7%; at Protease [5] it was 95.4%. Further, the IC50 against Protease [6] was determined as 0.43 nM.
For `CC(C)(C)NC(=O)[C@@H]1CN(Cc2cccnc2)CCN1C[C@@H](O)C[C@@H](Cc1ccccc1)C(=O)N[C@H]1c2ccccc2C[C@H]1O`, the inhibition – broadly, the relative decrease from the control value, in per cent – in assay [7] worked out at 96.9%.
Turning to `COc1ccc(S(=O)(=O)N(CC(C)C)C[C@@H](O)[C@H](Cc2ccccc2)NC(=O)O[C@H]2CO[C@H]3[C@@H]2OC[C@H]3OC)cc1`, the Inhibition was 96.2% on Protease [1]; 83.2% on Protease [2]; 93.5% at Protease [3]; 53.7% on Protease [4]; 102% at Protease [5]. Also, on Protease [6], the IC50 came to 0.05 nM.
As to `CC(C)CN(C[C@@H](O)[C@H](Cc1ccccc1)NC(=O)O[C@H]1CO[C@H]2[C@@H]1OC[C@H]2O[N+](=O)[O-])S(=O)(=O)c1ccc(N)cc1`, the Inhibition at Protease [1] came to 94.7%; at Protease [2] it was 75.7%; at Protease [3], 94.2%; on Protease [4] it was 47.2%; on Protease [5], 98.6%. In addition, 0.12 nM corresponded to half-maximal inhibition against Protease [6] (IC50).
